Results reported in article PMC4339548 (Clinica chimica acta; international journal of clinical …, 2015).
Read-outs that look alike come from different tables or passages of the source.

How the values were obtained:
[1] = Urinary excretion of oral sugar probes; type: in vivo, human; settings: for Percent urinary excretion of oral sugar probe: healthy subjects, oral cocktail, mean ± SD/SE; for Lactulose/Mannitol Ratio / Percent urinary excretion of oral sugar probe corrected for CrCl / Sucralose/Lactulose Ratio: mean ± SE; for % Total (of 24 h urinary excretion) corrected for CrCl / % Total (cum) corrected for CrCl: normalized for CrCl; for % Total (of 24 h urinary excretion) / % Total (cumulative): not normalized; for Percent urinary excretion of oral sugar probe corrected for CrCl: percent excretion divided by creatinine clearance; for % Total (cum) corrected for CrCl / % Total (cumulative): cumulative first 12 h; for Range of tertile means of 24 h percent excretion of oral dose: data divided into 3 tertile groups, lowest to highest excretion
[2] = ref [18], cited from earlier work
[3] = type: in vivo, human; settings: 24 h
How it was run: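 Age- and BMI-matched controls and patients fasted overnight and emptied their bladders. At 6 AM they took 2 g mannitol, 7.5 g lactulose and 40 g sucrose in 8 oz water, plus 1 g sucralose in 2 capsules. Fasting continued 2 h, with no "diet" foods or drinks from 48 h before through the test. Urine was pooled over 24 h and sugars were measured as alditol acetates by GC (DB-225MS). Results were expressed as % of oral dose and as the sucralose/lactulose ratio.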

[4] = 12-24 hour, listed as lactulose
[5] = 12-24 hour, listed as sucralose

| Compound | Percent urinary excretion of oral sugar probe ([1]; 0-5 hour urine collection) | % Total (of 24 h urinary excretion) corrected for CrCl ([1]; 0-5 hour) | % Total (of 24 h urinary excretion) ([1]; 0-5 hour) | Percent urinary excretion of oral sugar probe corrected for CrCl ([1]; 0-5 hour) | Percent urinary excretion of oral sugar probe ([1]; 0-24 hour urine collection) | % Total (of 24 h urinary excretion) corrected for CrCl ([1]; 0-24 hour) | % Total (of 24 h urinary excretion) ([1]; 0-24 hour) | Percent urinary excretion of oral sugar probe corrected for CrCl ([1]; 0-24 hour) | Percent urinary excretion of oral sugar probe ([1]; 5-12 hour urine collection) | % Total (of 24 h urinary excretion) corrected for CrCl ([1]; 5-12 hour) | % Total (of 24 h urinary excretion) ([1]; 5-12 hour) | Percent urinary excretion of oral sugar probe corrected for CrCl ([1]; 5-12 hour) | Percent urinary excretion of oral sugar probe ([1]; 12-24 hour urine collection) | % Total (of 24 h urinary excretion) corrected for CrCl ([1]; 12-24 hour) | % Total (of 24 h urinary excretion) ([1]; 12-24 hour) | Percent urinary excretion of oral sugar probe corrected for CrCl ([1]; 12-24 hour) | % Total (cum) corrected for CrCl [1] | % Total (cumulative) [1] | Range of tertile means of 24 h percent excretion of oral dose [1] | also measured |
| --- | --- | --- | --- | --- | --- | --- | --- | --- | --- | --- | --- | --- | --- | --- | --- | --- | --- | --- | --- | --- |
| OC[C@H]1O[C@@H](O[C@@H]2[C@@H](CO)O[C@](O)(CO)[C@H]2O)[C@H](O)[C@@H](O)[C@H]1O [Lactulose, 4-o-β-D-galactopyranosyl-D-fructofuranose] | 0.95 ± 0.6% | 30% | 29.3% | 0.012 ± 0.001 | 3.11 ± 0.2% | 100% | 100% | 0.04 ± 0.002 | 1.1 ± 0.19% | 32.4% | 26.8% | 0.012 ± 0.002 | 1.4 ± 0.1% | 40% | 43.9% | 0.016 ± 0.001 | 60% | 56.1% | 0.5%-1.7% | Lactulose/Mannitol Ratio ([1]; 0-5 hour urine): 0.065 ± 0.05; Lactulose/Mannitol Ratio ([1]; 0-5 hour urine, listed as lactulose): .065; % Total (of 24 h urinary excretion) ([1]; 0-5 hour, listed as lactulose): 29.3%; Lactulose/Mannitol Ratio ([1]; 0-24 hour urine): 0.124 ± 0.010; Lactulose/Mannitol Ratio ([1]; 0-24 hour urine, listed as lactulose): 0.124; Lactulose/Mannitol Ratio ([1]; 5-12 hour urine): 0.25 ± 0.03; Lactulose/Mannitol Ratio ([1]; 5-12 hour urine, listed as lactulose): 0.25; Lactulose/Mannitol Ratio ([1]; 12-24 hour urine): 0.534 ± 0.11; Lactulose/Mannitol Ratio ([1]; 12-24 hour urine, listed as lactulose): 0.534; % Total (of 24 h urinary excretion) corrected for CrCl [1, 4]: 40%; % Total (of 24 h urinary excretion) [1, 4]: 43.9%; Variation of lactulose/mannitol (L/M) ratio over 24 h ([1]; across collection segments, peak in second 12 hours): more than 8 fold |
| OC[C@@H](O)[C@@H](O)[C@H](O)[C@H](O)CO [Mannitol, D-mannitol] | 15.6 ± 0.8% | 52.9% | 61.5% | 0.18 ± 0.01 | 28.9 ± 1.3% | 99% | 100% | 0.34 ± 0.029 | 6.03 ± 0.96% | 22.6% | 20% | 0.077 ± 0.01 | 6.4 ± 1.3% | 23.5% | 18.5% | 0.08 ± 0.016 | 75.5% | 81.5% | – | % Total (of 24 h urinary excretion) corrected for CrCl ([1]; 0-5 hour, listed as mannitol): 52.9%; % Total (of 24 h urinary excretion) ([1]; 0-5 hour, listed as mannitol): 61.5%; % Total (of 24 h urinary excretion) corrected for CrCl ([1]; 12-24 hour, listed as mannitol): 23.5%; % Total (of 24 h urinary excretion) ([1]; 12-24 hour, listed as mannitol): 18.5% |
| OC[C@H]1O[C@H](O[C@]2(CCl)O[C@H](CCl)[C@@H](O)[C@@H]2O)[C@H](O)[C@@H](O)[C@H]1Cl [Sucralose, 1,6-dichloro-1,6-dideoxy-β-D-fructofuranosyl-4-chloro-4-deoxy-α-D-glucopyranoside] | 0.5 ± 0.8% | 33.3% | 35.9% | 0.005 ± 0.001 | 1.23 ± 0.14% | 99.5% | 100% | 0.015 ± 0.002 | 0.51 ± 0.13% | 38% | 29.7% | 0.0057 ± 0.001 | 0.3 ± 0.04% | 28.2% | 34.4% | 0.004 ± 0.0006 | 71.3% | 65.6% | 0.4%-2.4% | 24 h mean urinary excretion sucralose value ([2]; Parkinson's disease patients (N=9), p ≤ 0.015 vs controls): 1.12 ± 0.1; 24 h mean urinary excretion sucralose value ([2]; healthy controls (N=10), BMI/age-matched): 0.58 ± 0.1; Sucralose/Lactulose Ratio ([1]; 0-5 hour urine): 0.53 ± 0.10; Sucralose/Lactulose Ratio ([1]; 0-5 hour urine, listed as sucralose): 0.53; % Total (of 24 h urinary excretion) corrected for CrCl ([1]; 0-5 hour, listed as sucralose): 33.3%; % Total (of 24 h urinary excretion) ([1]; 0-5 hour, listed as sucralose): 35.9%; Sucralose/Lactulose Ratio ([1]; 0-24 hour urine): 0.49 ± 0.08; Sucralose/Lactulose Ratio ([1]; 0-24 hour urine, listed as sucralose): 0.49; Sucralose/Lactulose Ratio ([1]; 5-12 hour urine): 0.54 ± 0.13; Sucralose/Lactulose Ratio ([1]; 5-12 hour urine, listed as sucralose): 0.54; Sucralose/Lactulose Ratio ([1]; 12-24 hour urine): 0.36 ± 0.06; Sucralose/Lactulose Ratio ([1]; 12-24 hour urine, listed as sucralose): 0.36; % Total (of 24 h urinary excretion) corrected for CrCl [1, 5]: 28.2%; % Total (of 24 h urinary excretion) [1, 5]: 34.4%; mean urinary excretion sucralose/lactulose ratio ([3]; Parkinson's disease patients (N=9), p ≤ 0.001 vs controls): 0.48 ± 0.1; mean urinary excretion sucralose/lactulose ratio ([3]; healthy controls (N=10)): 0.21± 0.1 |
| OC[C@H]1O[C@@](CO)(O[C@H]2O[C@H](CO)[C@@H](O)[C@H](O)[C@H]2O)[C@@H](O)[C@@H]1O [Sucrose, α-D-glucopyranosyl-β-D-fructofuranoside] | 0.5 ± 0.15% | 26.9% | 29.6% | 0.006 ± 0.0007 | 1.82 ± 0.17% | 94.6% | 100% | 0.0223 ± 0.002 | – | 26.9% | 27.4% | 0.006 ± 0.001 | 0.8 ± 0.7% | 40.8% | 43% | 0.009 ± 0.0009 | 53.8% | 57% | 0.3%-0.6% | – |
